Experimental data as given in paper PMC7917164 (Bioorganic & medicinal chemistry, 2020).
Marks after values point to notes of the source that are not given here.

Experiments:
[1] = system: Notch processing by γ-secretase; experiment: Notch processing in H4-APP751 cells transfected with the NΔE construct; assay type: cell-based, human; details: 24hrs, 22d 10 μM and 1 μM, DAPT 300 nM and 100 nM
Method in brief: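 H4 human neuroglioma cells stably overexpressing human APP751 were transfected with an […] Myc-tagged NΔE Notch construct. They were then treated with the test compound, a reference γ-secretase inhibitor or vehicle for 24 h and harvested 48 h post-transfection. Western blots were probed with anti-Myc antibody to detect NΔE and NICD, with β-actin as loading control.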

[2] = system: Aβ42 levels (γ-secretase modulation) in SHSY5Y-APP cells; experiment: Cell-based ELISA assay for measuring extracellular Aβ42 levels; set-up: species or system human
[3] = Pharmacokinetic evaluation after single iv and po administration; assay type: in vivo, male CD-1 mice; details: for Fraction of oral dose absorbed / Share of absorbed dose metabolized during the first-pass: mice, po; for Fraction of oral dose absorbed: accounting for first-pass effects; for Clearance as share of mouse hepatic blood flow: male CD-1 mice, hepatic blood flow ~90 mL/min/kg; for Share of absorbed dose metabolized during the first-pass: assuming hepatic elimination
[4] = Kinetic aqueous solubility by UV/Vis absorbance in PBS buffer; assay type: physicochemical; details: pH 7.4, PBS buffer
[5] = system: Aβ38, Aβ40, Aβ42 and total Aβ peptide levels in SHSY5Y-APP cells; experiment: Meso Scale multiplex assay of Aβ peptides in SHSY5Y-APP cells; assay type: cell-based, human; details: concentration response
Method in brief: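 Human SH-SY5Y neuroblastoma cells stably overexpressing wild-type human APP751 were exposed to the test compound at a range of concentrations. Aβ38, Aβ40, Aβ42 and total Aβ in the samples were measured by Meso Scale Sector 6000 multiplex assay. Plates were read on an MSD SECTOR Imager after read buffer was added, and peptide concentrations were back-fitted from their respective standard curves.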

[6] = system: plasma Aβ38, Aβ40 and Aβ42 levels; experiment: Pharmacodynamic study using J20 mice; assay type: in vivo, female J20 mice; details: daily oral, 3-day treatment; for Effect on plasma Aβ42 and Aβ40: 25, 50 and 100 mg/kg; for Effect on Aβ38 levels: plasma
Method in brief: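 Female J20 transgenic mice (5–6 months old, n=5/dose) received the test compound or vehicle (5% NMP/95% PEG300) by oral gavage once daily for three days. Animals were killed 4 h after the day-3 dose, and plasma and brain were collected. Aβ38, Aβ40 and Aβ42 were quantified with Meso Scale multiplex kits, and data were analysed as mean ± SEM with ANOVA.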

[7] = system: plasma and brain Aβ38, Aβ40 and Aβ42 levels; experiment: Pharmacodynamic study using Tg2576 mice; assay type: in vivo, female Tg2576 mice; details: 50 mg/kg, oral daily, 14 days
Method in brief: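 Dosing was by oral gavage in female Tg2576 mice (5–6 months old, n=12/dose), given the test compound or vehicle (5% NMP/95% PEG300) daily for 14 consecutive days. Mice were killed 4 h after the final dose on day 14, and plasma and brain were harvested. Aβ38, Aβ40 and Aβ42 were measured by Meso Scale multiplex assay, and results were expressed as mean ± SEM with ANOVA.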

[8] = male, CD-1, mouse, plasma, iv, 1 mg/kg

| Structure (SMILES) | Parent Aβ42 IC50 [2] [nM] | clearance at 24 h [3, 8] [mL/min/kg] | Fraction of oral dose absorbed [3] | also measured |
| --- | --- | --- | --- | --- |
| C[C@H](NC(=O)Cc1cc(F)cc(F)c1)C(=O)N[C@H](C(=O)OC(C)(C)C)c1ccccc1 [DAPT, reference compound] | – | – | – | Notch processing (NΔE to NICD) [1]: significantly inhibits |
| CCn1nc(C(F)(F)F)cc1Nc1nc(-c2ccc(-n3cnc(C)c3)c(OC)n2)cs1 [Compound 60, N-(1-ethyl-3-(trifluoromethyl)-1H-pyrazol-5-yl)-4-(6-methoxy-5-(4-methyl-1H-imidazol-1-yl)pyridin-2-yl)thiazol-2-amine] | 98 | 26.8 | greater than 80% | – |
| CCn1nc2c(c1Nc1nc(-c3ccc(-n4cnc(C)c4)c(OC)n3)cs1)CCCC2 [Compound 22d, N-(2-ethyl-4,5,6,7-tetrahydro-2H-indazol-3-yl)-4-(6-methoxy-5-(4-methyl-1H-imidazol-1-yl)pyridin-2-yl)thiazol-2-amine] | – | – | ~90% | Kin. Aq. Sol. [4]: 4.5* μM; Clearance as share of mouse hepatic blood flow ([3]; iv): approximately 40%; Share of absorbed dose metabolized during the first-pass [3]: approximately 40%; Notch processing (NΔE to NICD) [1]: did not inhibit; Aβ38 levels [5]: potentiated; Aβ40 levels [5]: suppressed; Aβ42 levels [5]: suppressed; total levels of Aβ [5]: no change |
| COc1nc(-c2csc(Nc3c4c(nn3C)CCC4)n2)ccc1-n1cnc(C)c1 [Compound 63, 4-(6-methoxy-5-(4-methyl-1H-imidazol-1-yl)pyridin-2-yl)-N-(2-methyl-2,4,5,6-tetrahydrocyclopenta[c]pyrazol-3-yl)thiazol-2-amine] | >1000 | 21.8 | greater than 80% | Clearance as share of mouse hepatic blood flow ([3]; iv): ~24% |
| COc1nc(-c2csc(Nc3c4c(nn3CCF)CCCC4)n2)ccc1-n1cnc(C)c1 [Compound 46, N-(2-(2-fluoroethyl)-4,5,6,7-tetrahydro-2H-indazol-3-yl)-4-(6-methoxy-5-(4-methyl-1H-imidazol-1-yl)pyridin-2-yl)thiazol-2-amine] | 110 | 57.8 | nearly complete | Share of absorbed dose metabolized during the first-pass [3]: approximately 60%; Effect on plasma Aβ42 and Aβ40 [6]: plateau between 50 and 100 mg/kg; Effect on Aβ38 levels [6]: reduced |
| CCn1nc(C2(C)CC2)cc1Nc1nc(-c2ccc(-n3cnc(C)c3)c(OC)n2)cs1 [Compound 59, N-(1-ethyl-3-(1-methylcyclopropyl)-1H-pyrazol-5-yl)-4-(6-methoxy-5-(4-methyl-1H-imidazol-1-yl)pyridin-2-yl)thiazol-2-amine] | – | 12.1 | – | Clearance as share of mouse hepatic blood flow ([3]; iv): approximately 13% |
| CCn1nc2c(c1Nc1nc(-c3ccc(-n4cnc(C)c4)c(OC)n3)cs1)CCC2 [Compound 64, N-(2-ethyl-2,4,5,6-tetrahydrocyclopenta[c]pyrazol-3-yl)-4-(6-methoxy-5-(4-methyl-1H-imidazol-1-yl)pyridin-2-yl)thiazol-2-amine] | 41 | 43.5 | greater than 80% | half-life [3, 8]: 42 min; Effect on plasma Aβ42 and Aβ40 [6]: dose-dependent reduction; Effect on Aβ38 levels [6]: reduced; Effect on plasma Aβ38 levels [7]: potentiating; Effect on plasma Aβ42 and Aβ40 levels [7]: decreased |
| CCn1nc2c(c1N(C)c1nc(-c3ccc(-n4cnc(C)c4)c(OC)n3)cs1)CCCC2 [Compound 52, N-(2-ethyl-4,5,6,7-tetrahydro-2H-indazol-3-yl)-4-(6-methoxy-5-(4-methyl-1H-imidazol-1-yl)pyridin-2-yl)-N-methylthiazol-2-amine] | >1000 | – | – | – |
| COCCn1nc2c(c1Nc1nc(-c3ccc(-n4cnc(C)c4)c(OC)n3)cs1)CCCC2 [Compound 48, 4-(6-methoxy-5-(4-methyl-1H-imidazol-1-yl)pyridin-2-yl)-N-(2-(2-methoxyethyl)-4,5,6,7-tetrahydro-2H-indazol-3-yl)thiazol-2-amine] | 272 | – | – | – |
| COc1nc(-c2csc(Nc3c4c(nn3C3CCOCC3)CCCC4)n2)ccc1-n1cnc(C)c1 [Compound 41, 4-(6-methoxy-5-(4-methyl-1H-imidazol-1-yl)pyridin-2-yl)-N-(2-(tetrahydro-2H-pyran-4-yl)-4,5,6,7-tetrahydro-2H-indazol-3-yl)thiazol-2-amine] | 766 | – | – | – |
| COc1nc(-c2csc(Nc3cc(C(C)(C)C)nn3C(C)(C)C)n2)ccc1-n1cnc(C)c1 [Compound 55, N-(1,3-di-tert-butyl-1H-pyrazol-5-yl)-4-(6-methoxy-5-(4-methyl-1H-imidazol-1-yl)pyridin-2-yl)thiazol-2-amine] | 85 | – | – | – |
| CCn1nc2c(c1Nc1nc(-c3ccc(-n4cnc(C)c4)c(OC)n3)cs1)C(C)CC2(C)C (racemic) [Compound 72, (+/−)-N-(2-ethyl-4,6,6-trimethyl-2,4,5,6-tetrahydrocyclopenta[c]pyrazol-3-yl)-4-(6-methoxy-5-(4-methyl-1H-imidazol-1-yl)pyridin-2-yl)thiazol-2-amine] | 49 | – | – | – |
